Test results as given in ChEMBL document CHEMBL1687750, “Nonclinical pharmacokinetics of oseltamivir and oseltamivir carboxylate in the central nervous system” (Antimicrob Agents Chemother, 2009).

Tests used:
[1] = Cmax in non-perfused Sprague-Dawley rat cerebrospinal fluid at 30 mg/kg, iv; format: ADME, organism-based; set-up: dose 30 mg/kg, route intravenous
In short: (§1)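 Nonfasted adult rats received 30 mg/kg in aqueous 0.9% NaCl (pH 4.0) by slow tail-vein injection over 20–30 s. Groups were sampled at 5 min and 0.25, 0.5, 1, 2, 4 and 8 h, with 4–5 rats per time point, under terminal isoflurane. Blood was taken by heart puncture and CSF from the cisterna magna. Brains were homogenized either unperfused or after transcardial saline perfusion. Samples were assayed by LC-MS/MS, and pooled composite data were analyzed noncompartmentally.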

[2] = Permeability from […] of Spodoptera frugiperda Sf9 cells over expressing human BCRP1; format: ADME, cell-based
In short: (§2)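 Membrane vesicles (20–50 µg) from insect cells expressing recombinant human BCRP1, MRP1 or MRP3 were prewarmed at 37°C. They were incubated for 60 s at 37°C with 14C-oseltamivir (3.8 µM) or OC (3.1 µM), with or without 5 mM ATP, in sucrose/KNO3/Mg(NO3)2/HEPES-Tris pH 7.4. The reaction was stopped with ice-cold buffer containing taurocholate, followed by rapid nitrocellulose filtration and scintillation counting. Determinations were in triplicate.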

[3] = system: Brain; assay: Ratio of AUC (0 to infinity) after iv dose to AUC (0 to 8 hrs) after po dose in perfused Sprague-Dawley rat brain at 1000 mg/kg; format: ADME, organism-based; set-up: dose 1000 mg/kg, route oral; settings: in vivo
In short: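 Sprague-Dawley rats, nonfasted. i.v.: 30 mg/kg in 0.9% NaCl pH 4.0, slow tail-vein injection, sampled at 5 min and 0.25–8 h. Oral gavage: 1,000 mg/kg free base, sampled 1–8 h. Four or five rats per time point, with cardiac blood and cisterna magna CSF. Brains taken with or without saline transcardial perfusion (oral study perfused). LC-MS/MS. AUC by noncompartmental analysis of pooled composite data.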

[4] = system: Cerebrospinal fluid; assay: AUC (0 to 8 hrs) after iv dose in non-perfused Sprague-Dawley rat cerebrospinal fluid at 30 mg/kg; settings: in vivo
[5] = Terminal half life in non-perfused Sprague-Dawley rat plasma at 30 mg/kg, iv; format: ADME, organism-based; set-up: dose 30 mg/kg, route intravenous; settings: read-out: beta t1/2 (converted)
In short: (§3)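 Nonfasted Sprague-Dawley rats given 30 mg/kg i.v. in 0.9% NaCl pH 4.0 by tail vein over 20–30 s. Terminal sampling under isoflurane at 5 min, 0.25, 0.5, 1, 2, 4 and 8 h (4–5 rats/time): plasma, CSF, and brain homogenate, with or without saline perfusion. LC-MS/MS. t1/2, Vss and ratios from noncompartmental analysis of pooled composite concentrations.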

[6] = […] of Spodoptera frugiperda Sf9 cells over expressing human MRP1; format: ADME, cell-based; in short: as §2
[7] = AUC (0 to 8 hrs) ratio in cerebrospinal fluid to brain in perfused Sprague-Dawley rat at 1000 mg/kg, po; format: ADME, organism-based; set-up: dose 1000 mg/kg, route oral; settings: in vivo
In short: (§4)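 Oseltamivir phosphate was given by oral gavage at 1,000 mg/kg free base. Sampling was at 1, 2, 4, 6 and 8 h, with 4 rats per time point, under terminal isoflurane. Blood was taken by cardiac puncture and CSF from the cisterna magna. Brains were perfused transcardially with saline before homogenization. Samples were quantified by LC-MS/MS, with noncompartmental analysis of pooled composite data giving AUC0-8 h and concentration ratios.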

[8] = system: Plasma; assay: AUC (0 to 8 hrs) after iv dose in perfused Sprague-Dawley rat plasma at 30 mg/kg; settings: in vivo
[9] = Cmax in perfused Sprague-Dawley rat brain at 30 mg/kg, iv; format: ADME, organism-based; set-up: dose 30 mg/kg, route intravenous; in short: as §1
[10] = Cmax in perfused Sprague-Dawley rat brain at 1000 mg/kg, po; format: ADME, organism-based; set-up: dose 1000 mg/kg, route oral; in short: as §4
[11] = Cmax in perfused Sprague-Dawley rat plasma at 30 mg/kg, iv; format: ADME, organism-based; set-up: dose 30 mg/kg, route intravenous; in short: as §1
[12] = system: Brain; assay: AUC (0 to 8 hrs) after iv dose in perfused Sprague-Dawley rat brain at 30 mg/kg; settings: in vivo
[13] = system: Brain; assay: AUC (0 to 8 hrs) after iv dose in non-perfused Sprague-Dawley rat brain at 30 mg/kg; settings: in vivo
[14] = Cmax in non-perfused Sprague-Dawley rat brain at 30 mg/kg, iv; format: ADME, organism-based; set-up: dose 30 mg/kg, route intravenous; in short: as §1
[15] = Cmax in non-perfused Sprague-Dawley rat plasma at 30 mg/kg, iv; format: ADME, organism-based; set-up: dose 30 mg/kg, route intravenous; in short: as §1
[16] = Cmax in perfused Sprague-Dawley rat plasma at 1000 mg/kg, po; format: ADME, organism-based; set-up: dose 1000 mg/kg, route oral; in short: as §4
[17] = Terminal half life in perfused Sprague-Dawley rat plasma at 30 mg/kg, iv; format: ADME, organism-based; set-up: dose 30 mg/kg, route intravenous; settings: read-out: beta t1/2 (converted); in short: as §3
[18] = system: Cerebrospinal fluid; assay: AUC (0 to 8 hrs) after po dose in perfused Sprague-Dawley rat cerebrospinal fluid at 1000 mg/kg; settings: in vivo
[19] = AUC (0 to 8 hrs) ratio in brain to plasma in perfused Sprague-Dawley rat at 1000 mg/kg, po; format: ADME, organism-based; set-up: dose 1000 mg/kg, route oral; settings: brain and plasma, read-out: Ratio AUC; in short: as §4
[20] = Terminal half life in perfused Sprague-Dawley rat brain at 30 mg/kg, iv; format: ADME, organism-based; set-up: dose 30 mg/kg, route intravenous; settings: read-out: beta t1/2 (converted); in short: as §3
[21] = Cmax in perfused Sprague-Dawley rat cerebrospinal fluid at 1000 mg/kg, po; format: ADME, organism-based; set-up: dose 1000 mg/kg, route oral; in short: as §4
[22] = Terminal half life in perfused Sprague-Dawley rat cerebrospinal fluid at 30 mg/kg, iv; format: ADME, organism-based; set-up: dose 30 mg/kg, route intravenous; settings: read-out: beta t1/2 (converted); in short: as §3
[23] = system: Plasma; assay: AUC (0 to 8 hrs) after po dose in perfused Sprague-Dawley rat plasma at 1000 mg/kg; settings: in vivo
[24] = Terminal half life in non-perfused Sprague-Dawley rat brain at 30 mg/kg, iv; format: ADME, organism-based; set-up: dose 30 mg/kg, route intravenous; settings: read-out: beta t1/2 (converted); in short: as §3
[25] = Permeability from […] of Spodoptera frugiperda Sf9 cells over expressing human MRP3; format: ADME, cell-based; in short: as §2
[26] = AUC (0 to 8 hrs) ratio in cerebrospinal fluid to plasma in perfused Sprague-Dawley rat at 1000 mg/kg, po; format: ADME, organism-based; set-up: dose 1000 mg/kg, route oral; settings: cerebrospinal fluid and plasma, read-out: Ratio AUC; in short: as §4
[27] = Cmax in perfused Sprague-Dawley rat cerebrospinal fluid at 30 mg/kg, iv; format: ADME, organism-based; set-up: dose 30 mg/kg, route intravenous; in short: as §1
[28] = Terminal half life in non-perfused Sprague-Dawley rat cerebrospinal fluid at 30 mg/kg, iv; format: ADME, organism-based; set-up: dose 30 mg/kg, route intravenous; settings: read-out: beta t1/2 (converted); in short: as §3
[29] = system: Cerebrospinal fluid; assay: AUC (0 to 8 hrs) after iv dose in perfused Sprague-Dawley rat cerebrospinal fluid at 30 mg/kg; settings: in vivo
[30] = Prodrug conversion in human liver S9 fractions assessed as paranitrophenol generation rate assessed per mg of protein per min; format: ADME, subcellular, S9 fraction
[31] = Clearance in Sprague-Dawley rat at 30 mg/kg, iv; format: ADME, organism-based; set-up: dose 30 mg/kg, route intravenous; settings: in vivo; in short: as §1
[32] = Prodrug conversion in commercial liver S9 fractions assessed as oseltamivir carboxylate generation rate assessed per mg of protein per min; format: ADME, subcellular, S9 fraction
In short: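 S9 from brain or liver (rat S9 made by homogenizing tissue in ~4 ml Tris-sucrose buffer per g, supernatant after 9,000 × g at 10°C; pooled human brain and liver S9 also used), protein by bicinchoninic acid assay. Oseltamivir: triplicate, 10 μM 14C-oseltamivir final, 1.0 mg S9 protein, 100 mM Tris-HCl pH 7.4, 30 min at 37°C, quenched with TCA-acetonitrile.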

[33] = AUC ratio in cerebrospinal fluid to plasma in Sprague-Dawley rat at 30 mg/kg, iv; format: ADME, organism-based; set-up: dose 30 mg/kg, route intravenous; settings: cerebrospinal fluid and plasma, read-out: Ratio AUC; in short: as §1
[34] = Prodrug conversion in 7 days old male rat brain S9 fractions assessed as paranitrophenol generation rate assessed per mg of protein per min; format: ADME, tissue-based

SMILES	Cmax [1]	permeability [2]	AUC [4]	half-life [5]	permeability [6]	Ratio AUC [7]	AUC [8]	Cmax [9]	Cmax [10]	Cmax [11]	AUC [12]	AUC [13]	Cmax [14]	Cmax [15]	Cmax [16]	half-life [17]	AUC [18]	Kp [19]	half-life [20]	Cmax [21]	other results
CCC(CC)O[C@@H]1C=C(C(=O)O)C[C@H](N)[C@H]1NC(C)=O [OSELTAMIVIR CARBOXYLATE]	227 ng/mL	impermeable	128	1.64 h	impermeable	0.64	33800	605 ng/g	641 ng/g	86300 ng/mL	305	687	1710 ng/g	72300 ng/mL	49700 ng/mL	1.69 h	1940	0.01	0.478 h	363 ng/mL	Ratio AUC [3]: 3450; half-life [22]: 0.382 h; AUC [23]: 286000; half-life [24]: 0.379 h; permeability [25]: impermeable; Kp [26]: 0.007; Cmax [27]: 249 ng/mL; half-life [28]: 0.342 h; AUC [29]: 137
CCOC(=O)C1=C[C@@H](OC(CC)CC)[C@H](NC(C)=O)[C@@H](N)C1 [OSELTAMIVIR]	897 ng/mL	impermeable	450	1.35 h	impermeable	0.55	5330	491 ng/g	2310 ng/g	12500 ng/mL	1160	1310	712 ng/g	12000 ng/mL	16300 ng/mL	1.59 h	7470	0.12	1.51 h	1120 ng/mL	Activity [30]: 574 nmol; AUC [3]: 13600 ng·h/g; clearance [31]: 93.9 mL/min/kg; Activity [32]: 126 pmol/s; Kp [33]: 0.09; Activity [34]: 80 nmol; half-life [22]: 0.812 h; AUC [23]: 107000; half-life [24]: 2.45 h; permeability [25]: impermeable; Kp [26]: 0.07; Cmax [27]: 921 ng/mL; half-life [28]: 0.813 h; AUC [29]: 472
